Screening data: PubChem, The Scripps Research Institute Molecular Screening Center
CHRM1 antagonist: human M1 muscarinic receptor antagonists, primary screen, CHO-K1 cells, Fluo-8 calcium fluorescence, 1536-well; Muscarinic acetylcholine receptor M1 (Homo sapiens), P11229; CHO-K1 hM1, ACh EC80 antagonist; inhibition, % at 3 µM; actives 1.3% (n = 360,000); AID 588852, 2011;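 active means percent inhibition above its own plate's cutoff, namely the mean of that plate's compound wells plus 3 SD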;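 further: peak over basal fluorescence ratio during 140 s after agonist addition; 0% = ACh EC80 plus DMSO and 100% = DMSO alone without agonist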
CHRM1 PAM: human M1 muscarinic receptor positive allosteric modulators, primary screen, CHO-K1 cells, Fluo-8 calcium fluorescence, 1536-well; Muscarinic acetylcholine receptor M1 (Homo sapiens), P11229; CHO-K1 hM1, ACh EC20; 0% = ACh EC20, 100% = maximal ACh; activation, % at 3 µM; actives 0.088% (n = 360,000); in the data active means activation above about 19%, passing the limit was not always enough
CHRM1 agonist: human M1 muscarinic receptor agonists, primary screen, Fluo-8 calcium fluorescence, CHO-K1 cells, HTS | CHO-K1 hM1, agonist mode; 0% DMSO, 100% acetylcholine EC100 | AID 588814, 2011 | Muscarinic acetylcholine receptor M1 (Homo sapiens), P11229 | activation, % at 3 µM | actives 0.33% (n = 360,000);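 active means activation above the run's mean compound activation plus 3 SD, cut at about 16% in these data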;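 further: peak over basal fluorescence ratio within a 140 s kinetic read after compound addition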
CHRM5 agonist: human M5 muscarinic receptor agonists, primary screen, CHO-K1 cells, Fluo-8 calcium fluorescence. CHO-K1 hM5 cells; 0% DMSO wells, 100% maximal acetylcholine response. AID 624037, 2012. actives 0.19% (n = 360,000). activation, % at 3 µM. Muscarinic acetylcholine receptor M5 (Homo sapiens), P08912;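 active means activation above the run's mean over test compounds plus 3 SD, cut at about 23% in these data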;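 further: signal is peak over basal fluorescence ratio across the kinetic read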
Target sequence (P08912 whole entry, looked up): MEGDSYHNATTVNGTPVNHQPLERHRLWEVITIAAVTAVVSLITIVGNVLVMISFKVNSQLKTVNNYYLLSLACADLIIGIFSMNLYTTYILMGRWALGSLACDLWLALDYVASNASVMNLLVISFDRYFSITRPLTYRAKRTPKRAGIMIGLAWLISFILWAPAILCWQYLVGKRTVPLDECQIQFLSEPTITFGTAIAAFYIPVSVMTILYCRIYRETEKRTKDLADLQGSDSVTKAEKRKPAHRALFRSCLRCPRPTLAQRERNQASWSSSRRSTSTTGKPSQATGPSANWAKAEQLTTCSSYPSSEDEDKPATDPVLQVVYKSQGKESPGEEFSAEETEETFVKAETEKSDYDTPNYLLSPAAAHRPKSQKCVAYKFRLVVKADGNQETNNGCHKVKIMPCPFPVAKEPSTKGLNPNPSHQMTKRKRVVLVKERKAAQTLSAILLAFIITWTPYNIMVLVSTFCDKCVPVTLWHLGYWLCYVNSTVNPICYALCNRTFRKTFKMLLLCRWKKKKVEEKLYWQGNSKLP
M5 antag: human M5 muscarinic receptor antagonists, primary screen, CHO cells, Fluo-8 calcium fluorescence. CHO-hM5 cells, ACh EC80. inhibition, % at 3 µM. actives 0.59% (n = 360,000). AID 624040, 2012;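 active means inhibition above a per-plate cutoff, the mean of that plate's test compounds plus 3 SD, cut at about 27% in these data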;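 further: 0% = acetylcholine EC80 with DMSO and 100% = DMSO without agonist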
M5 PAM: human M5 muscarinic receptor positive allosteric modulators, primary screen, CHO-K1 cells, Fluo-8 calcium fluorescence; activation, % at 3 µM; AID 624038, 2012; actives 0.3% (n = 360,000); CHO-K1 hM5, ACh EC20 PAM; 0% = ACh EC20, 100% = ACh EC100;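 active means activation above the run cutoff, the mean activation of all test compounds plus 3 SD, cut at about 18% in these data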
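System: CHO-K1 cell line with stable human muscarinic M5 receptor expression | Also added: EC20 acetylcholine as agonist stimulus | Compound: One concentration, 3 µM final (nominal) | Timing: Fluo-8 loading 80 min at 37 °C plus 30 min room temperature | Measured by: Fluo-8 calcium dye fluorescence, kinetic read | Read-out basis: % activation, ACh-normalized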
Numbers without * were called inactive. In the library only some 2% were active in any assay of this set; here they are far more common.

What do the screens show for `CCOC(=O)N1CCC(NC(=O)C2CCN(C(=O)c3cc4oc(C)cc4n3Cc3c(F)cccc3Cl)CC2)CC1`?
CHRM1 antagonist: -6.7; CHRM1 PAM: 10.7; CHRM1 agonist: 31.8*; CHRM5 agonist: -4.9; M5 antag: 7.5; M5 PAM: -5.5

What do the screens show for `Cc1ccc(N(C)C(=O)N2CCN(S(=O)(=O)c3ccc4ccccc4c3)CC2)cc1`?
CHRM1 antagonist: 0.9; CHRM1 PAM: 6.9; CHRM1 agonist: 6.7; CHRM5 agonist: 3.6; M5 antag: 9.1; M5 PAM: -5.7

Results for O=C(CCCN=C1NS(=O)(=O)c2ccccc21)OCC(=O)c1ccc(F)cc1 ?
CHRM1 antagonist: -5.5; CHRM1 PAM: 1.7; CHRM1 agonist: 22.4*; CHRM5 agonist: 21.2; M5 antag: 6.6; M5 PAM: -7.1

What do the screens show for `O=C(NC1CC1)C1CC(=O)N(c2ccccc2)C1` (centres undefined)?
CHRM1 antagonist: -14.8; CHRM1 PAM: 9.8; CHRM1 agonist: -1.9; CHRM5 agonist: -4.1; M5 antag: 30.0*; M5 PAM: -8.7

Results for Cc1ccc2oc(C(=O)NCc3ccccc3)cc(=O)c2c1 ?
CHRM1 antagonist: 0.5; CHRM1 PAM: 2.2; CHRM1 agonist: 0.3; CHRM5 agonist: 2.4; M5 antag: 8.8; M5 PAM: -4.3

What do the screens show for `FC(F)(F)c1cccc(NC(=S)N2CCN(c3cccc(C(F)(F)F)c3)CC2)c1`?
CHRM1 antagonist: 37.7*; CHRM1 PAM: -15.0; CHRM1 agonist: -3.6; CHRM5 agonist: -4.6; M5 antag: 1.8; M5 PAM: -7.4

How did CC(C)(O)C#Cc1ccc([C@@H]2C[C@H]3CN(c4ccccc4)C(=O)[C@]34CCCN24)s1 do in these assays?
CHRM1 antagonist: 42.0*; CHRM1 PAM: -26.1; CHRM1 agonist: -10.4; CHRM5 agonist: -7.8; M5 antag: 3.8; M5 PAM: -8.5

Results for C[C@@]12C(=O)Nc3ccc(F)cc3C(=O)N1[C@H]1c3cc(Cl)ccc3OC[C@@H]1[C@@H]2c1ccccc1 ?
CHRM1 antagonist: 21.2; CHRM1 PAM: -15.9; CHRM1 agonist: -5.1; CHRM5 agonist: -3.0; M5 antag: -2.5; M5 PAM: -18.7

How did CCOC(=O)c1ccc(NC(=S)NC2CC(C)(C)NC(C)(C)C2)cc1 do in these assays?
CHRM1 antagonist: 3.0; CHRM1 PAM: -16.0; CHRM1 agonist: 41.7*; CHRM5 agonist: -2.3; M5 antag: -3.2; M5 PAM: 3.1

How did COc1ccc(-n2nc(C(=O)NCC(=O)N3CCN(C)CC3)c3ccccc3c2=O)cc1OC do in these assays?
CHRM1 antagonist: -0.7; CHRM1 PAM: 2.0; CHRM1 agonist: -2.1; CHRM5 agonist: -5.8; M5 antag: -0.4; M5 PAM: 9.8

Results for O=C(CCN1CCOCC1)N1c2ccccc2Sc2ccc(Cl)cc21 ?
CHRM1 antagonist: 99.5*; CHRM1 PAM: -28.7; CHRM1 agonist: -8.4; CHRM5 agonist: -6.6; M5 antag: 94.6*; M5 PAM: -16.9

What do the screens show for `O=C(Nc1cccc(-c2cccc(Cl)c2)c1)C1CCN(Cc2nccs2)CC1`?
CHRM1 antagonist: -1.2; CHRM1 PAM: -1.2; CHRM1 agonist: -6.3; CHRM5 agonist: -0.2; M5 antag: 3.4; M5 PAM: -3.6

Results for CN(CCCC1CCCC1)C(=O)c1cc(COc2ccc(F)cc2F)on1 ?
CHRM1 antagonist: -1.7; CHRM1 PAM: -2.7; CHRM1 agonist: -4.0; CHRM5 agonist: -3.7; M5 antag: 6.9; M5 PAM: -9.1

Results for CC(=O)NCCNc1nc2cc(-c3ccc(Cl)cc3C)sc2c(=O)n1C ?
CHRM1 antagonist: -19.4; CHRM1 PAM: 3.7; CHRM1 agonist: -3.5; CHRM5 agonist: -1.1; M5 antag: -2.8; M5 PAM: -1.0

How did Cc1nc(Nc2ccc(Cl)c(Cl)c2)sc1C(/C=C/c1ccc2c(c1)OCO2)=NNc1ccc([N+](=O)[O-])cc1[N+](=O)[O-] do in these assays?
CHRM1 antagonist: -22.9; CHRM1 PAM: 9.9; CHRM1 agonist: -3.4; CHRM5 agonist: 0.7; M5 antag: 8.1; M5 PAM: 0.2

How did O=C(NCCN1CCOCC1)N1c2ccccc2Sc2ccccc21 do in these assays?
CHRM1 antagonist: 61.5*; CHRM1 PAM: -23.6; CHRM1 agonist: -5.2; CHRM5 agonist: -13.0; M5 antag: 59.2*; M5 PAM: -29.2

What do the screens show for `CCC(C)C(=O)C(=O)N1CCC(n2nccc2NC(=O)CCOc2ccccc2)CC1` (centres undefined)?
CHRM1 antagonist: -5.5; CHRM1 PAM: 6.2; CHRM1 agonist: -2.6; CHRM5 agonist: 0.7; M5 antag: -2.7; M5 PAM: 4.7

Results for CC(C)C[C@H]1CN=C(Nc2ccccc2)N1CCc1ccc(F)cc1 ?
CHRM1 antagonist: 25.0; CHRM1 PAM: -32.4; CHRM1 agonist: 50.2*; CHRM5 agonist: 64.1*; M5 antag: 13.1; M5 PAM: -40.0

Results for CCOc1ccc(CCNC(=O)Cn2ccc3ccccc3c2=O)cc1OCC ?
CHRM1 antagonist: -7.6; CHRM1 PAM: 4.2; CHRM1 agonist: -3.2; CHRM5 agonist: 0.3; M5 antag: -0.2; M5 PAM: 20.2*

How did COc1ccc(-n2c(SCC(=O)N(C)C3CCS(=O)(=O)C3)nc3ccc(O)cc3c2=O)cc1OC (centres undefined) do in these assays?
CHRM1 antagonist: 2.8; CHRM1 PAM: -1.4; CHRM1 agonist: -4.0; CHRM5 agonist: -1.5; M5 antag: 29.3*; M5 PAM: -8.2

What do the screens show for `O=C(Nc1ccc(F)cc1)C(c1ccccc1OC(F)(F)F)N1CCN(C(=O)c2ccco2)CC1` (centres undefined)?
CHRM5 agonist: -0.4; M5 antag: -3.5; M5 PAM: 8.8

What do the screens show for `CN(C)S(=O)(=O)c1cccc(NC(=O)c2cccc(S(=O)(=O)N3CCCCCC3)c2)c1`?
CHRM1 antagonist: 32.5*; CHRM1 PAM: -21.0; CHRM1 agonist: -4.5; CHRM5 agonist: 0.5; M5 antag: 14.1; M5 PAM: -24.0
